# In PMC7613793 (Cell metabolism, 2022):
# “Also recorded” adds a separate entry of the source.
# Key:
# [1] = system: dipeptidyl peptidase 4 (DPP-4); conditions: cited from earlier work
# [2] = system: tuberal region of the hypothalamus; type: in vivo, mouse; conditions: mice, intravenous (jugular vein), 90 nmol/Kg, 15 and 60 seconds after injection; Fig. 1a
# hypothalamic neurons = type: in vivo, mouse
# [3] = system: tanycytes and neuron-like cells of the ME and vmARH; assay: pCREB immunohistochemistry in ME/ARH after intravenous liraglutide; type: in vivo, mouse; conditions: mice, 90 nmol/Kg, at 1 min, n = 4 animals per group, Fig. 1f-h
# Outline: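 Male mice, 8-10 weeks, fitted with a jugular vein catheter under ketamine-xylazine. Saline or liraglutide given i.v. at 90 nmol/Kg, then transcardial perfusion with saline and 0.1M PBS-4% PFA (pH 7.4). 30 μm free-floating sections double-stained with chicken anti-vimentin and rabbit anti-phospho-CREB. pCREB-positive tanycytes and neuron-like cells counted in ME, vmARH, dmARH and total ARH, 3–4 sections per animal. Unpaired t-test.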
# [4] = type: in vivo, mouse
# rat primary tanycytes = assay: pCREB induction in primary tanycytes; type: cell-based; conditions: Supplementary Fig. 2a
# primary tanycytes = type: in vitro ADME, rat; conditions: 37 °C
# Outline: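 Rat tanycytes from median eminences of P10 pups, seeded on coated permeable supports (90 000 cells/cm2) 17 days after isolation: 4 days in 10% donor bovine serum, then 3 days serum-free with insulin and putrescine. On day 7, 15 min preincubation at 37 °C ± 1000 nM exendin9-39. Apical 0.7 nM 125I-liraglutide (1 μCi/ml) ± unlabeled liraglutide 10–10 000 nM, 60 min, 37 °C, shaking. Uptake read from cut supports; release in fresh buffer up to 1 h.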
molecule,measurement,setting,value
CCCCCCCCCCCCCCCC(=O)N[C@@H](CCC(=O)NCCCC[C@H](NC(=O)[C@H](C)NC(=O)[C@H](C)NC(=O)[C@H](CCC(N)=O)NC(=O)CNC(=O)[C@H](CCC(=O)O)NC(=O)[C@H](CC(C)C)NC(=O)[C@H](Cc1ccc(O)cc1)NC(=O)[C@H](CO)NC(=O)[C@H](CO)NC(=O)[C@@H](NC(=O)[C@H](CC(=O)O)NC(=O)[C@H](CO)NC(=O)[C@@H](NC(=O)[C@H](Cc1ccccc1)NC(=O)[C@@H](NC(=O)CNC(=O)[C@H](CCC(=O)O)NC(=O)[C@H](C)NC(=O)[C@@H](N)Cc1cnc[nH]1)[C@@H](C)O)[C@@H](C)O)C(C)C)C(=O)N[C@@H](CCC(=O)O)C(=O)N[C@@H](Cc1ccccc1)C(=O)N[C@H](C(=O)N[C@@H](C)C(=O)N[C@@H](Cc1c[nH]c2ccccc12)C(=O)N[C@@H](CC(C)C)C(=O)N[C@H](C(=O)N[C@@H](CCCNC(=N)N)C(=O)NCC(=O)N[C@@H](CCCNC(=N)N)C(=O)NCC(=O)O)C(C)C)[C@@H](C)CC)C(=O)O [liraglutide],Cleavage by DPP-4 and half-life compared to endogenous GLP1,"[1]; ref Kim and Egan, 2008",reduces its cleavage by DPP-4 and prolongs its half-life
same,Route of brain entry of fluorescently labeled liraglutide,[2],did not cross the microvascular endothelial cells of the BBB; also recorded: extravasated through the fenestrated vessels of the ME
same,"c-Fos activation of neurons in AHN, PVH and LHA, control mice","hypothalamic neurons; anesthetized control mice, ten minutes after intravenous injection, 90 nmol/Kg",activated
same,"c-Fos expression in DMH and ZI, control mice","hypothalamic neurons; control mice, one hour after intraperitoneal injection",did not significantly upregulate c-Fos expression
same,"c-Fos expression, iBot mice","hypothalamic neurons; iBot littermates, one hour after intraperitoneal injection, Fig. 2d-f",unaffected
same,"c-Fos expression in hypothalamic neurons, iBot mice","hypothalamic neurons; mouse, in vivo, iv",failed to significantly induce c-Fos expression
same,"c-Fos activation of neurons in PVH and LHA (not AHN), control mice","hypothalamic neurons; unanesthetized control mice, one hour after intraperitoneal injection, Fig. 2",remain activated
same,pCREB in tanycytes and neuron-like cells of the ME and vmARH vs saline,[3],markedly induced pCREB
same,Energy expenditure,"[4]; control mice, 0.1 mg/kg for 3 consecutive days, vs saline",markedly reduced
same,Food intake,"[4]; control mice, 0.1 mg/kg for 3 consecutive days, vs saline, Fig. 3b",markedly reduced
same,Fatty acid oxidation,"[4]; control mice, 0.1 mg/kg for 3 consecutive days, Fig. 3e",increased fatty acid oxidation
same,Fat mass,"[4]; control mice, 0.1 mg/kg for 3 consecutive days, NMR body composition, Fig. 3d",fat mass reduction
same,Anti-obesity effects in iBot mice,"[4]; mouse, in vivo, 0.1 mg/kg",abrogated
same,pCREB in rat primary tanycytes,rat primary tanycytes; liraglutide treatment,induced
Glucagon-like peptide 1 (GLP1; 7–36 amide),Degradation by DPP-4 in vivo,"[1]; in vivo, ref not given",rapid degradation
^125I-liraglutide: radioactively labeled liraglutide,Liraglutide accumulation in tanycytes relative to endothelial cells,"primary tanycytes; 125I-liraglutide 0.7 nM, with or without unlabeled liraglutide 10 μM, transwell, uptake buffer pH 7.4, 60 min, n = 3, 3, 8, 8 wells from 2 independent experiments, Fig. 1c",approximately 4 times
same,Time to saturation of uptake by tanycytes,"primary tanycytes; pulse-chase experiment in vitro, Fig. 1e",≤ 15 min
exendin 9-39,Effect on liraglutide-induced pCREB in rat primary tanycytes,rat primary tanycytes; co-treatment with liraglutide,blunted
liraglutide^564: fluorescently labeled liraglutide provided by Novo Nordisk,Route of brain entry of fluorescently labeled liraglutide,[2],does not extravasate from BBB vessels
